Measured values published in ChEMBL document CHEMBL1828502, “Quinolinyl and quinolinyl N-oxide chalcones: synthesis, antifungal and cytotoxic activities” (Eur J Med Chem, 2011).
≈ marks a conversion by molar mass, not a printed value.

Assays:
HL-60 = assay: Anticancer activity against human HL60 cells after 48 hrs by MTT assay; assay type: functional, cell-based
Method in brief: (§1)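 HL60 and Jurkat leukemia lines plated at 50,000 and 100,000 cells/well respectively and pre-incubated 24 h at 37 °C, 5% CO2. Compounds dissolved in DMSO and tested over a concentration range of […] for 48 h. Viability read by MTT reduction (4 h), formazan dissolved in acidic isopropanol, OD 590 nm. Values normalized to 0.05% DMSO control; IC50 taken graphically from dose-effect curves. Triplicate, three separate days.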

Candida tropicalis [1] = assay: Antifungal activity against Candida tropicalis by two fold serial dilution method; assay type: functional
Method in brief: (§2)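 Broth microdilution MIC following CLSI M27-A2 with twofold serial dilutions; strains ATCC 18804 (C. albicans), ATCC 22019 (C. parapsilosis), ATCC 750 (C. tropicalis), ATCC 32608 (C. gattii), kept on Sabouraud dextrose agar at 4 °C. Amphotericin B and trimethoprim/sulfamethoxazole served as positive controls.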

TK-10 = assay: Anticancer activity against human TK10 cells after 48 hrs by sulforhodamine B assay; assay type: functional, cell-based
Method in brief: (§3)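 Solid tumour lines from NCI (NCI colorimetric protocol), seeded and pre-incubated 24 h at 37 °C, 5% CO2, then exposed to compounds for 48 h. Proteins fixed with trichloroacetic acid, stained with sulforhodamine B, dye dissolved in 10 mM Tris, absorbance at 515 nm compared against initial-density control wells. IC50 from dose-response curves built with 1:2 serial dilutions; duplicate, repeated at least three times.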

[2] = test system: Cryptococcus gattii species complex; assay: Antifungal activity against Cryptococcus gattii by two fold serial dilution method; assay type: functional, Cryptococcus bacillisporus; method in brief: as §2
[3] = test system: Paracoccidioides brasiliensis; assay: Antifungal activity against Paracoccidioides brasiliensis Pb18 by serial dilution method; assay type: functional
Candida albicans = assay: Antifungal activity against Candida albicans by two fold serial dilution method; assay type: functional; method in brief: as §2
MCF7 = assay: Anticancer activity against human MCF7 cells after 48 hrs by sulforhodamine B assay; assay type: functional, cell-based; method in brief: as §3
UACC-62 = assay: Anticancer activity against human UACC62 cells after 48 hrs by sulforhodamine B assay; assay type: functional, cell-based; method in brief: as §3
Jurkat = assay: Anticancer activity against human Jurkat cells after 48 hrs by MTT assay; assay type: functional, cell-based; method in brief: as §1
Candida parapsilosis = assay: Antifungal activity against Candida parapsilosis by two fold serial dilution method; assay type: functional; details: Lodderomyces parapsilosis; method in brief: as §2
Candida tropicalis [4] = assay: Antifungal activity against Candida tropicalis after 2 days by broth microdilution method in presence of 1 M osmotic stabilizer sorbitol; assay type: functional; details: 48 h
[5] = test system: Paracoccidioides brasiliensis; assay: Antifungal activity against Paracoccidioides brasiliensis Pb18 after 10 days by broth microdilution method in presence of 1 M osmotic stabilizer sorbitol; assay type: functional; details: 240 h
[6] = test system: Cryptococcus gattii species complex; assay: Antifungal activity against Cryptococcus gattii by two fold serial dilution method after 3 days by broth microdilution method in presence of 1 M osmotic stabilizer sorbitol; assay type: functional, Cryptococcus bacillisporus; details: 72 h
[7] = Homo sapiens, HL-60, 48 h, read-out: IC50
[8] = Homo sapiens, TK-10, 48 h, read-out: IC50
[9] = Homo sapiens, MCF7, 48 h, read-out: IC50
[10] = Homo sapiens, UACC-62, 48 h, read-out: IC50
[11] = Homo sapiens, Jurkat, 48 h, read-out: IC50

Compound | IC50 (HL-60; [7]) [µg/mL] | MIC (Candida tropicalis [1]) [µg/mL] | IC50 (TK-10; [8]) [µg/mL] | MIC [2] [µg/mL] | MIC [3] [µg/mL] | MIC (Candida albicans) [µg/mL] | IC50 (MCF7; [9]) [µg/mL] | IC50 (UACC-62; [10]) [µg/mL] | IC50 (Jurkat; [11]) [µg/mL] | MIC (Candida parapsilosis) [µg/mL] | IC50 (HL-60; hl-60) | MIC (Candida tropicalis [4]) [µg/mL] | IC50 (TK-10; tk-10) | MIC [5] [µg/mL] | IC50 (MCF7; mcf7) | IC50 (UACC-62; uacc-62) | MIC [6] [µg/mL] | IC50 (Jurkat; jurkat)
Cc1ccc(C(=O)/C=C/c2ccc3c(ccc[n+]3[O-])c2)cc1 | 20.3 (≈ 70.2 µM) | > 500 | 1 (≈ 3.46 µM) | 500 (≈ 1730 µM) | 125 (≈ 432 µM) | > 500 | 8.3 (≈ 28.7 µM) | 5.3 (≈ 18.3 µM) | 32.5 (≈ 112 µM) | > 500 | – | – | – | – | – | – | – | –
C[n+]1cccc2cc(/C=C/C(=O)c3ccc([N+](=O)[O-])cc3)ccc21.[I-] | – | 250 | – | 31.2 | 250 | > 500 | – | – | – | > 500 | Not Active | > 31.2 | Not Active | > 31.2 | Not Active | Not Active | 62.5 | Not Active
O=C(/C=C/c1ccc2c(ccc[n+]2[O-])c1)c1ccc(Cl)cc1 | 33.8 (≈ 109 µM) | > 500 | 1.7 (≈ 5.49 µM) | 250 (≈ 807 µM) | 15.5 (≈ 50 µM) | > 500 | 6.6 (≈ 21.3 µM) | 4.9 (≈ 15.8 µM) | 4.9 (≈ 15.8 µM) | > 500 | – | > 31.2 | – | 15.6 | – | – | > 31.2 | –
O=C(/C=C/c1ccc2c(ccc[n+]2[O-])c1)c1ccc([N+](=O)[O-])cc1 | – | > 500 | – | > 500 | 500 (≈ 1560 µM) | > 500 | – | – | – | > 500 | – | – | – | – | – | – | – | –
O=C(/C=C/c1ccc2c(ccc[n+]2[O-])c1)c1ccc(Br)cc1 | 2.6 (≈ 7.34 µM) | > 500 | 1.1 (≈ 3.11 µM) | 62.5 (≈ 176 µM) | 62.5 (≈ 176 µM) | > 500 | 6.6 (≈ 18.6 µM) | 4.7 (≈ 13.3 µM) | 65.5 (≈ 185 µM) | > 500 | – | – | – | – | – | – | – | –
O=C(/C=C/c1ccc2ncccc2c1)c1ccc([N+](=O)[O-])cc1 | – | > 500 | – | > 500 | 500 (≈ 1640 µM) | > 500 | – | – | – | > 500 | – | – | – | – | – | – | – | –
O=C(/C=C/c1ccc2c(ccc[n+]2[O-])c1)c1ccc(F)cc1 | – | > 500 | 0.19 (≈ 0.648 µM) | 62.5 (≈ 213 µM) | 1.9 (≈ 6.48 µM) | > 500 | 4.3 (≈ 14.7 µM) | 2.75 (≈ 9.38 µM) | 71.9 (≈ 245 µM) | > 500 | Not Active | > 31.2 | – | 1.9 | – | – | > 31.2 | –
O=C(/C=C/c1ccc2ncccc2c1)c1ccccc1 | – | > 500 | 7 (≈ 27 µM) | 125 (≈ 482 µM) | – | > 500 | 1.1 (≈ 4.24 µM) | 3.83 (≈ 14.8 µM) | – | > 500 | Not Active | – | – | – | – | – | – | Not Active
C[n+]1cccc2cc(/C=C/C(=O)c3ccc(F)cc3)ccc21.[I-] | – | 62.5 | – | 15.6 | – | 500 | – | – | – | > 500 | Not Active | > 31.2 | Not Active | > 31.2 | Not Active | Not Active | 62.5 | Not Active
O=C(/C=C/c1ccc2ncccc2c1)c1ccc(Cl)cc1 | 8.8 (≈ 30 µM) | > 500 | – | > 500 | 62.5 (≈ 213 µM) | > 500 | 0.96 (≈ 3.27 µM) | – | 15 (≈ 51.1 µM) | > 500 | – | – | Not Active | – | – | Not Active | – | –
C[C@@H]1[C@H](O)[C@@H](C)/C=C/C=C/C=C/C=C/C=C/C=C/C=C/[C@H](O[C@@H]2O[C@H](C)[C@@H](O)[C@H](N)[C@@H]2O)C[C@@H]2O[C@](O)(C[C@@H](O)C[C@@H](O)[C@H](O)CC[C@@H](O)C[C@@H](O)CC(=O)O[C@H]1C)C[C@H](O)[C@H]2C(=O)O [AMPHOTERICIN B] | – | 0.25 (≈ 0.271 µM) | – | 1.2 (≈ 1.3 µM) | 0.006 (≈ 0.00649 µM) | 1 (≈ 1.08 µM) | – | – | – | 0.5 (≈ 0.541 µM) | – | – | – | – | – | – | – | –
C[n+]1cccc2cc(/C=C/C(=O)c3ccccc3)ccc21.[I-] | – | 125 | – | 31.2 | 500 | > 500 | – | – | – | > 500 | Not Active | – | Not Active | – | Not Active | Not Active | – | Not Active
O=C(/C=C/c1ccc2c(ccc[n+]2[O-])c1)c1ccccc1 | 4.9 (≈ 17.8 µM) | > 500 | – | 250 (≈ 908 µM) | 62.5 (≈ 227 µM) | > 500 | – | – | – | > 500 | – | – | Not Active | – | Not Active | Not Active | – | Not Active
COc1ccc(C(=O)/C=C/c2ccc3ncccc3c2)cc1 | 12.6 (≈ 43.5 µM) | > 500 | – | > 500 | 62.5 (≈ 216 µM) | > 500 | 0.19 (≈ 0.657 µM) | 22.5 (≈ 77.8 µM) | 19.6 (≈ 67.7 µM) | > 500 | – | – | Not Active | – | – | – | – | –
COc1cc([C@@H]2c3cc4c(cc3[C@@H](O[C@@H]3O[C@@H]5CO[C@@H](C)O[C@H]5[C@H](O)[C@H]3O)[C@H]3COC(=O)[C@H]23)OCO4)cc(OC)c1O [ETOPOSIDE] | 0.47 (≈ 0.799 µM) | – | 20.4 (≈ 34.7 µM) | – | – | – | 0.03 (≈ 0.051 µM) | 1.4 (≈ 2.38 µM) | 2.8 (≈ 4.76 µM) | – | – | – | – | – | – | – | – | –
O=C(/C=C/c1ccc2ncccc2c1)c1ccc(Br)cc1 | – | > 500 | – | > 500 | > 500 | > 500 | – | – | – | > 500 | – | – | – | – | – | – | – | –
